Reference: ChEMBL document CHEMBL3525938, “Whole-body physiologically based pharmacokinetic model for nutlin-3a in mice after intravenous and oral administration” (Drug Metab Dispos, 2011)

How the values were obtained:
Liver [1] = assay: Drug uptake in C57BL/6 mouse liver at 50 to 200 mg/kg, po as single dose measured at 2 hrs; format: ADME, organism-based; set-up: dose 50-200 mg/kg, route oral; conditions: in vivo
Summary of the method: (§1)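 Adult C57BL/6 mice received a single bolus of 10 mg/kg by tail-vein iv injection or 100 or 200 mg/kg by oral gavage, with n = 5 per group and vehicle controls. Samples were taken at 0.5–48 h. Blood came by cardiac puncture under isoflurane, and tissues were dissected at the same time and frozen at −80°C. Tissues were homogenized in 5 mM ammonium formate, pH 7, and assayed by LC-ESI-MS/MS against matrix-matched standards.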

Lung [2] = assay: Drug uptake in C57BL/6 mouse lung at 50 to 200 mg/kg, po as single dose measured at 2 hrs; format: ADME, organism-based; set-up: dose 50-200 mg/kg, route oral; conditions: in vivo
[3] = Drug uptake in C57BL/6 mouse adipose tissue at 10 mg/kg, iv as single dose measured at 24 hrs; format: ADME, organism-based; set-up: dose 10 mg/kg, route intravenous; conditions: in vivo
[4] = Drug uptake in C57BL/6 mouse retina at 10 mg/kg, iv as single dose measured at 24 hrs; format: ADME, organism-based; set-up: dose 10 mg/kg, route intravenous; conditions: in vivo; summary of the method: as §1
Brain [5] = assay: Drug uptake in C57BL/6 mouse brain at 10 mg/kg, iv as single dose measured at 24 hrs; format: ADME, organism-based; set-up: dose 10 mg/kg, route intravenous; conditions: in vivo; summary of the method: as §1
Bone marrow [6] = assay: Drug uptake in C57BL/6 mouse bone marrow at 50 to 200 mg/kg, po as single dose measured at 2 hrs; format: ADME, organism-based; set-up: dose 50-200 mg/kg, route oral; conditions: in vivo; summary of the method: as §1
[7] = Cytotoxicity against doxorubicin-resistant human UKF-NB-3 cells after 96 hrs by MTT assay; format: functional, cell-based; conditions: UKF-NB-3, 96 h
Intestine [8] = assay: Drug uptake in C57BL/6 mouse intestine at 10 mg/kg, iv as single dose measured at 24 hrs; format: ADME, organism-based; set-up: dose 10 mg/kg, route intravenous; conditions: in vivo
[9] = Drug uptake in C57BL/6 mouse adrenal gland at 10 mg/kg, iv as single dose measured at 24 hrs; format: ADME, organism-based; set-up: dose 10 mg/kg, route intravenous; conditions: in vivo
[10] = Drug uptake in C57BL/6 mouse vitreous humor at 10 mg/kg, iv as single dose measured at 24 hrs; format: ADME, organism-based; set-up: dose 10 mg/kg, route intravenous; conditions: in vivo; summary of the method: as §1
Spleen [11] = assay: Drug uptake in C57BL/6 mouse spleen at 10 mg/kg, iv as single dose measured at 24 hrs; format: ADME, organism-based; set-up: dose 10 mg/kg, route intravenous; conditions: in vivo; summary of the method: as §1
Muscle tissue [12] = assay: Drug uptake in C57BL/6 mouse muscle at 10 mg/kg, iv as single dose measured at 24 hrs; format: ADME, organism-based; set-up: dose 10 mg/kg, route intravenous; conditions: in vivo
[13] = Fraction unbound in C57BL/6 mouse plasma at 0.1 uM up to 24 hrs by equilibrium dialysis method; format: ADME, cell-free
Summary of the method: (§2)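 Equilibrium dialysis used male C57BL/6 plasma spiked with the drug against PBS across a 5-kDa membrane. The plate was rotated at 37°C under humidified 5% CO2 for 24 h, in triplicate. The plasma side was taken as bound and the PBS side as free, both measured by LC-MS/MS. Fraction unbound was calculated relative to total plasma concentration.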

Plasma [14] = assay: Drug uptake in C57BL/6 mouse plasma at 50 to 200 mg/kg, po as single dose measured at 2 hrs; format: ADME, organism-based; set-up: dose 50-200 mg/kg, route oral; conditions: in vivo
Summary of the method: (§3)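 Plasma came from two studies in C57BL/6 mice. Study 1: single iv dose of 10 mg/kg or oral dose of 100 or 200 mg/kg, n = 5, blood by cardiac puncture at 0.5–48 h. Study 2 (males): iv 10 or 20 mg/kg, oral 50 or 100 mg/kg, serial plasma to 24 h (iv) or 16 h (oral). Plasma was separated at 12,000g for 5 min at 4°C and measured by LC-ESI-MS/MS.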

Bone marrow [15] = assay: Drug uptake in C57BL/6 mouse bone marrow at 10 mg/kg, iv as single dose measured at 24 hrs; format: ADME, organism-based; set-up: dose 10 mg/kg, route intravenous; conditions: in vivo; summary of the method: as §1
Liver [16] = assay: Drug uptake in C57BL/6 mouse liver at 10 mg/kg, iv as single dose measured at 24 hrs; format: ADME, organism-based; set-up: dose 10 mg/kg, route intravenous; conditions: in vivo; summary of the method: as §1
[17] = Drug uptake in C57BL/6 mouse retina at 50 to 200 mg/kg, po as single dose measured at 2 hrs; format: ADME, organism-based; set-up: dose 50-200 mg/kg, route oral; conditions: in vivo
[18] = Drug uptake in C57BL/6 mouse adipose tissue at 50 to 200 mg/kg, po as single dose measured at 2 hrs; format: ADME, organism-based; set-up: dose 50-200 mg/kg, route oral; conditions: in vivo
[19] = Ratio of drug level in blood to plasma in C57BL/6 mouse after 30 mins; format: ADME; conditions: blood and plasma
Summary of the method: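 Pooled heparinized whole blood from male C57BL/6 mice was spiked at 0.1, 1, 10 and 100 μM final, in triplicate, and incubated at 37°C for 30 min with mixing every 5 min. Whole blood was sampled, and plasma was obtained by centrifugation. Both were measured by LC-MS/MS, and the ratio was calculated from the whole-blood and plasma concentrations.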

Muscle tissue [20] = assay: Drug uptake in C57BL/6 mouse muscle at 50 to 200 mg/kg, po as single dose measured at 2 hrs; format: ADME, organism-based; set-up: dose 50-200 mg/kg, route oral; conditions: in vivo
Plasma [21] = assay: Drug uptake in C57BL/6 mouse plasma at 10 mg/kg, iv as single dose measured at 24 hrs; format: ADME, organism-based; set-up: dose 10 mg/kg, route intravenous; conditions: in vivo; summary of the method: as §3
Intestine [22] = assay: Drug uptake in C57BL/6 mouse intestine at 50 to 200 mg/kg, po as single dose measured at 2 hrs; format: ADME, organism-based; set-up: dose 50-200 mg/kg, route oral; conditions: in vivo
Spleen [23] = assay: Drug uptake in C57BL/6 mouse spleen at 50 to 200 mg/kg, po as single dose measured at 2 hrs; format: ADME, organism-based; set-up: dose 50-200 mg/kg, route oral; conditions: in vivo; summary of the method: as §1
[24] = Fraction unbound in C57BL/6 mouse plasma at 300 uM up to 24 hrs by equilibrium dialysis method; format: ADME, cell-free; summary of the method: as §2
[25] = Drug uptake in C57BL/6 mouse vitreous humor at 50 to 200 mg/kg, po as single dose measured at 2 hrs; format: ADME, organism-based; set-up: dose 50-200 mg/kg, route oral; conditions: in vivo
Lung [26] = assay: Drug uptake in C57BL/6 mouse lung at 10 mg/kg, iv as single dose measured at 24 hrs; format: ADME, organism-based; set-up: dose 10 mg/kg, route intravenous; conditions: in vivo
Brain [27] = assay: Drug uptake in C57BL/6 mouse brain at 50 to 200 mg/kg, po as single dose measured at 2 hrs; format: ADME, organism-based; set-up: dose 50-200 mg/kg, route oral; conditions: in vivo; summary of the method: as §1
[28] = Drug uptake in C57BL/6 mouse adrenal gland at 50 to 200 mg/kg, po as single dose measured at 2 hrs; format: ADME, organism-based; set-up: dose 50-200 mg/kg, route oral; conditions: in vivo

## COc1ccc(C2=N[C@@H](c3ccc(Cl)cc3)[C@@H](c3ccc(Cl)cc3)N2C(=O)N2CCNC(=O)C2)c(OC(C)C)c1 [NUTLIN-3]
Liver [1]
  Drug uptake: Active
Lung [2]
  Drug uptake: Active
[3]
  Drug uptake: Not Active
[4]
  Drug uptake: Not Active
Brain [5]
  Drug uptake: Not Active
Bone marrow [6]
  Drug uptake: Not Active
[7]
  IC50: 5.56 µM
Intestine [8]
  Drug uptake: Not Active
[9]
  Drug uptake: Not Active
[10]
  Drug uptake: Not Active
Spleen [11]
  Drug uptake: Not Active
Muscle tissue [12]
  Drug uptake: Not Active
[13]
  fraction unbound at 24 h, 0.1 µM: 0.007
Plasma [14]
  Drug uptake: Active
Bone marrow [15]
  Drug uptake: Not Active
Liver [16]
  Drug uptake: Not Active
[17]
  Drug uptake: Active
[18]
  Drug uptake: Active
[19]
  blood plasma ratio at 0.5 h: 0.7
Muscle tissue [20]
  Drug uptake: Active
Plasma [21]
  Drug uptake: Not Active
Intestine [22]
  Drug uptake: Active
Spleen [23]
  Drug uptake: Active
[24]
  fraction unbound at 24 h, 300 µM: 0.118
[25]
  Drug uptake: Not Active
Lung [26]
  Drug uptake: Not Active
Brain [27]
  Drug uptake: Not Active
[28]
  Drug uptake: Active
